ChEMBL document CHEMBL3576766, “Immunomodulatory and Antileishmanial Activity of Phenylpropanoid Dimers Isolated from Nectandra leucantha” (J Nat Prod, 2015)
pIC50: −log10 of the molar value. The source made the active and inactive calls. The calls are words filed in the database; no cut-off is given here.

Columns and labels:
[1] = Selectivity index, ratio of CC50 for BALB/c mouse peritoneal macrophages to IC50 for DsRed2-Leishmania donovani amastigotes; format: functional
Leishmania donovani [2] = assay: Antileishmanial activity against DsRed2 expressing Leishmania donovani amastigotes assessed as parasite death after 72 hrs by flow cytometry
[3] = Induction of NO production in C57BL/6 mouse macrophages after 72 hrs by Griess assay; conditions: macrophage
Leishmania donovani [4] = assay: Antileishmanial activity against DsRed2 expressing Leishmania donovani promastigote assessed as parasite death after 48 hrs by flow cytometry; format: functional, organism-based
Macrophage = assay: Inhibition of IL6 production in DsRed2-Leishmania donovani promastigote infected in C57BL/6 mouse macrophages after 72 hrs by ELISA; format: functional, cell-based
Procedure, shortened: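 C57BL/6 bone marrow-derived macrophages (3.5×10^6 cells/well, quadruplicates) were infected with DsRed2-L. donovani promastigotes at 1:10 and treated for 72 h at 37 °C. Supernatant IL-6 was measured by ELISA and reported in pg/mL as mean ± SE.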

[5] = Cytotoxicity against BALB/c mouse peritoneal macrophages after 48 hrs by MTT assay; format: cell-based; conditions: peritoneal macrophage cell
Procedure, shortened: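 BALB/c peritoneal macrophages were seeded at 1×10^5 cells/well and exposed to 0.2 to 600 μM compound for 48 h at 37 °C under 5% CO2. Viability was read by MTT cleavage, with formazan extracted in 10% SDS for 18 h at 24 °C and absorbance read at 570 nm.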

Molecule	Ratio CC50/IC50 [1]	pIC50 (Leishmania donovani [2])	Activity [3]	IC50 (Leishmania donovani [4])	inhibition (Macrophage)	CC50 [5] [µM]	pIC50 (Leishmania donovani [4]; read-out: IC50)
C=CCc1ccc(Oc2cc([C@H](O)C=C)cc(OC)c2O)c(OC)c1	>2.9	3.99	Non-toxic	Not Active	Active	> 292	–
SODIUM ANTIMONY GLUCONATE	–	–	–	–	–	53.4	3.51
